Experimental data taken from ChEMBL document CHEMBL1138290 (J Med Chem, 2007).

Key:
[1] = Cell cycle arrest in KB/HeLa cells assessed as accumulation at S phase at 10 nM after 24 hrs by flow cytometric analysis; assay type: functional, cell-based; settings: Homo sapiens
Procedure, shortened: (§1)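 Subconfluent KB/HeLa cells exposed to a range of compound concentrations for 24 h. Cell cycle phase distribution determined by flow cytometry. Experiments run at least in duplicate (n = 2).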

[2] = Cell cycle arrest in KB/HeLa cells assessed as accumulation at G1 phase at 316 nM after 24 hrs by flow cytometric analysis; assay type: functional, cell-based; settings: Homo sapiens; procedure, shortened: as §1
[3] = Cell cycle arrest in KB/HeLa cells assessed as accumulation at G1 phase at 3.16 nM after 24 hrs by flow cytometric analysis; assay type: functional, cell-based; settings: Homo sapiens; procedure, shortened: as §1
[4] = Cell cycle arrest in KB/HeLa cells assessed as accumulation at G1 phase at 31.6 nM after 24 hrs by flow cytometric analysis; assay type: functional, cell-based; settings: Homo sapiens; procedure, shortened: as §1
[5] = Cell cycle arrest in KB/HeLa cells assessed as accumulation at G1 phase at 1 nM after 24 hrs by flow cytometric analysis; assay type: functional, cell-based; settings: Homo sapiens; procedure, shortened: as §1
[6] = Cell cycle arrest in KB/HeLa cells assessed as accumulation at G2M phase at 0.3 nM after 24 hrs by flow cytometric analysis; assay type: functional, cell-based; settings: Homo sapiens; procedure, shortened: as §1
[7] = Cell cycle arrest in KB/HeLa cells assessed as accumulation at G2M phase at 10 nM after 24 hrs by flow cytometric analysis; assay type: functional, cell-based; settings: Homo sapiens; procedure, shortened: as §1
[8] = Cell cycle arrest in KB/HeLa cells assessed as accumulation at S phase at 100 nM after 24 hrs by flow cytometric analysis; assay type: functional, cell-based; settings: Homo sapiens; procedure, shortened: as §1
[9] = Cell cycle arrest in KB/HeLa cells assessed as accumulation at S phase at 3.16 nM after 24 hrs by flow cytometric analysis; assay type: functional, cell-based; settings: Homo sapiens; procedure, shortened: as §1
[10] = Cell cycle arrest in KB/HeLa cells assessed as accumulation at G2M phase at 0.1 nM after 24 hrs by flow cytometric analysis; assay type: functional, cell-based; settings: Homo sapiens; procedure, shortened: as §1
[11] = Cell cycle arrest in KB/HeLa cells assessed as accumulation at S phase at 0.1 nM after 24 hrs by flow cytometric analysis; assay type: functional, cell-based; settings: Homo sapiens; procedure, shortened: as §1
[12] = Cell cycle arrest in KB/HeLa cells assessed as accumulation at G2M phase at 31.6 nM after 24 hrs by flow cytometric analysis; assay type: functional, cell-based; settings: Homo sapiens; procedure, shortened: as §1
[13] = Cell cycle arrest in KB/HeLa cells assessed as accumulation at G2M phase at 3.16 nM after 24 hrs by flow cytometric analysis; assay type: functional, cell-based; settings: Homo sapiens
[14] = Cell cycle arrest in KB/HeLa cells assessed as accumulation at G2/M phase after 24 hrs by flow cytometric analysis; assay type: functional, cell-based; settings: Homo sapiens; procedure, shortened: as §1
[15] = Cell cycle arrest in KB/HeLa cells assessed as accumulation at S phase at 1 nM after 24 hrs by flow cytometric analysis; assay type: functional, cell-based; settings: Homo sapiens; procedure, shortened: as §1
[16] = Cell cycle arrest in KB/HeLa cells assessed as accumulation at S phase at 31.6 nM after 24 hrs by flow cytometric analysis; assay type: functional, cell-based; settings: Homo sapiens; procedure, shortened: as §1
[17] = Cell cycle arrest in KB/HeLa cells assessed as accumulation at G2M phase at 100 nM after 24 hrs by flow cytometric analysis; assay type: functional, cell-based; settings: Homo sapiens; procedure, shortened: as §1
[18] = Cell cycle arrest in KB/HeLa cells assessed as accumulation at G1 phase at 0.3 nM after 24 hrs by flow cytometric analysis; assay type: functional, cell-based; settings: Homo sapiens; procedure, shortened: as §1
[19] = Cell cycle arrest in KB/HeLa cells assessed as accumulation at G2M phase at 1 nM after 24 hrs by flow cytometric analysis; assay type: functional, cell-based; settings: Homo sapiens; procedure, shortened: as §1
[20] = Cell cycle arrest in KB/HeLa cells assessed as accumulation at G1 phase at 10 nM after 24 hrs by flow cytometric analysis; assay type: functional, cell-based; settings: Homo sapiens; procedure, shortened: as §1
[21] = Cell cycle arrest in KB/HeLa cells assessed as accumulation at G2M phase at 316 nM after 24 hrs by flow cytometric analysis; assay type: functional, cell-based; settings: Homo sapiens; procedure, shortened: as §1
[22] = Cell cycle arrest in KB/HeLa cells assessed as accumulation at G1 phase at 0.1 nM after 24 hrs by flow cytometric analysis; assay type: functional, cell-based; settings: Homo sapiens; procedure, shortened: as §1
[23] = Cell cycle arrest in KB/HeLa cells assessed as accumulation at S phase at 316 nM after 24 hrs by flow cytometric analysis; assay type: functional, cell-based; settings: Homo sapiens; procedure, shortened: as §1
[24] = Cell cycle arrest in KB/HeLa cells assessed as accumulation at G1 phase at 100 nM after 24 hrs by flow cytometric analysis; assay type: functional, cell-based; settings: Homo sapiens; procedure, shortened: as §1
[25] = Cell cycle arrest in KB/HeLa cells assessed as accumulation at S phase at 0.3 nM after 24 hrs by flow cytometric analysis; assay type: functional, cell-based; settings: Homo sapiens; procedure, shortened: as §1
[26] = test system: RKO; experiment: Cytotoxicity against human RKO cells with ectopic-inducible expression of p27kip1 after 48 hrs by XTT assay; assay type: functional, cell-based
Procedure, shortened: (§2)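 XTT proliferation assay with 48 h incubation with test compound. Each experiment run at least in duplicate (n = 2). IC50 calculated by nonlinear regression of dose-response curves.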

[27] = test system: P388; experiment: Antiproliferative activity against mouse adriamycin-resistant P388 cells after 48 hrs by XTT assay; assay type: functional, cell-based; settings: P388, 48 h; procedure, shortened: as §2
[28] = target: Tubulin; experiment: Displacement of [3H]colchicine from biotinylated tubulin by scintillation proximity assay; assay type: protein-complex assay, Homo sapiens
[29] = Cell cycle arrest in KB/HeLa cells assessed as accumulation at G2M phase at 1000 nM after 24 hrs by flow cytometric analysis; assay type: functional, cell-based; settings: Homo sapiens; procedure, shortened: as §1
[30] = test system: SK-OV-3; experiment: Cytotoxicity against human SKOV3 cells after 48 hrs by XTT assay; assay type: functional, cell-based; settings: SK-OV-3, 48 h; procedure, shortened: as §2
[31] = Cytotoxicity against human KB/HeLa cells after 48 hrs by XTT assay; assay type: functional, cell-based; procedure, shortened: as §2
[32] = Cell cycle arrest in KB/HeLa cells assessed as accumulation at S phase at 1000 nM after 24 hrs by flow cytometric analysis; assay type: functional, cell-based; settings: Homo sapiens; procedure, shortened: as §1
[33] = Cell cycle arrest in KB/HeLa cells assessed as accumulation at G1 phase at 1000 nM after 24 hrs by flow cytometric analysis; assay type: functional, cell-based; settings: Homo sapiens; procedure, shortened: as §1
[34] = test system: L1210; experiment: Antiproliferative activity against mouse L1210 cells after 48 hrs by XTT assay; assay type: functional, cell-based; settings: L1210, 48 h; procedure, shortened: as §2
[35] = test system: SF-268; experiment: Cytotoxicity against human SF268 cells after 48 hrs by XTT assay; assay type: functional, cell-based; settings: SF-268, 48 h; procedure, shortened: as §2
[36] = test system: RKO; experiment: Cytotoxicity against human RKO cells after 48 hrs by XTT assay; assay type: functional, cell-based; procedure, shortened: as §2
[37] = target: Tubulin (Sus scrofa, UniProt P02554+P02550); experiment: Inhibition of porcine brain tubulin polymerization
[38] = test system: P388; experiment: Antiproliferative activity against mouse P388 cells after 48 hrs by XTT assay; assay type: functional, cell-based; settings: P388, 48 h; procedure, shortened: as §2
[39] = test system: L1210; experiment: Antiproliferative activity against mouse vincristine-resistant L1210 cells after 48 hrs by XTT assay; assay type: functional, cell-based; settings: L1210, 48 h; procedure, shortened: as §2
[40] = Antiproliferative activity against rat L12 cells after 48 hrs by XTT assay; assay type: functional, cell-based
[41] = test system: NCI-H460; experiment: Cytotoxicity against human NCI-H460 cells after 48 hrs by XTT assay; assay type: functional, cell-based; settings: NCI-H460, 48 h; procedure, shortened: as §2
[42] = Antiproliferative activity against rat multidrug-resistant L12 cells after 48 hrs by XTT assay; assay type: functional, cell-based; settings: L1.2, 48 h; procedure, shortened: as §2
[43] = test system: K562; experiment: Antiproliferative activity against human K562 cells after 48 hrs; assay type: functional, cell-based; settings: K562, 48 h
Procedure, shortened: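 Growth of K562 cells measured by counting cells with a hemocytometer after 48 h (2 days) of drug treatment. IC50 is the mean of at least three independent determinations.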

`CC[C@]1(O)C[C@H]2CN(CCc3c([nH]c4ccccc34)[C@@](C(=O)OC)(c3cc4c(cc3OC)N(C=O)[C@H]3[C@@](O)(C(=O)OC)[C@H](OC(C)=O)[C@]5(CC)C=CCN6CC[C@]43[C@@H]65)C2)C1` [VINCRISTINE] showed an Activity [1] of 13.1%, an Activity [2] of 0.2% and an Activity [3] of 6.5%. The Activity [4] was 1%, the Activity [5] was 53.7% and the Activity [6] was 11.7%. For the same compound, the Activity [7] was 86.7%, the Activity [8] was 4.8% and the Activity [9] was 26%. It also gave an Activity [10] of 11.1%, an Activity [11] of 27.7% and an Activity [12] of 92.6%. The Activity [13] was 65.8%, the EC50 [14] was 2.4 nM and the Activity [15] was 28.3%. The Activity [16] was 7.2%, the Activity [17] was 95.1% and the Activity [18] was 64.5%. For the same compound, the Activity [19] was 17.2%, the Activity [20] was 0.5% and the Activity [21] was 93.8%. It also gave an Activity [22] of 61.2%, an Activity [23] of 5.9% and an Activity [24] of 0.2%. It also gave an Activity [25] of 24%.
In the case of `COc1ccc(S(=O)(=O)Oc2c3ccccc3cc3sccc23)cc1`, the Activity [1] is reported as 27.4%, the IC50 [26] is reported as over 9000 nM and the Activity [2] is reported as 0.9%. For the same compound, the IC50 [27] was 180 nM, the Activity [3] was 62.2% and the Activity [4] was 59.8%. For the same compound, the Activity [5] was 61.9%, the Activity [6] was 12% and the IC50 [28] was 510 nM. The Activity [29] was 88.7%, the Activity [7] was 11.9% and the IC50 [30] was 210 nM. It also gave an IC50 [31] of 180 nM, an Activity [32] of 9.7% and an Activity [33] of 1.6%. For the same compound, the Activity [8] was 32.1%, the IC50 [34] was 190 nM and the Activity [9] was 26.5%. The Activity [10] was 12.3%, the Activity [11] was 27.1% and the Activity [12] was 11.7%. For the same compound, the Activity [13] was 11.3%, the IC50 [35] was 260 nM and the EC50 [14] was 125 nM. The IC50 [36] was 180 nM, the IC50 [37] was 910 nM and the IC50 [38] was 180 nM. The Activity [15] was 26.7%, the Activity [16] was 28.6% and the IC50 [39] was 200 nM. For the same compound, the IC50 [40] was 170 nM, the Activity [17] was 16.7% and the IC50 [41] was 210 nM. It also gave an Activity [18] of 61.4%, an Activity [19] of 11.4% and an Activity [20] of 60.7%. The IC50 [42] was 190 nM, the Activity [21] was 92.1% and the Activity [22] was 60.6%. For the same compound, the Activity [23] was 7%, the IC50 [43] was 60 nM and the Activity [24] was 51.2%. For the same compound, the Activity [25] was 26.6%.
`COC(=O)Nc1nc2cc(C(=O)c3cccs3)ccc2[nH]1` [NOCODAZOLE] showed an Activity [1] of 25.7%, an IC50 [26] of over 14000 nM and an Activity [2] of 0.9%. The IC50 [27] was 50 nM, the Activity [3] was 64.6% and the Activity [4] was 64.4%. For the same compound, the Activity [5] was 65.2%, the Activity [7] was 10% and the IC50 [31] was 140 nM. It also gave an Activity [8] of 26.1%, an Activity [9] of 24.8% and an Activity [12] of 9.9%. For the same compound, the Activity [13] was 10.6%, the EC50 [14] was 91 nM and the IC50 [38] was 70 nM. It also gave an Activity [15] of 23.6%, an Activity [16] of 25.7% and an IC50 [40] of 300 nM. It also gave an Activity [17] of 51.4%, an Activity [19] of 11.1% and an Activity [20] of 64.2%. For the same compound, the IC50 [42] was 50 nM, the Activity [21] was 93.2% and the Activity [23] was 6%. The Activity [24] was 22.3%.
